# Data published in ChEMBL document CHEMBL4725347, “Discovery of a Monoiodo Aza-BODIPY Near-Infrared Photosensitizer: in vitro and in vivo Evaluation for Photodynamic Therapy” (J Med Chem, 2020).
# Tests used:
# MCF7 = assay: Phototoxicity against human MCF7 cells assessed as reduction in cell viability preincubated for 3 hrs followed by 54 J/cm2 light irradiation and measured after 24 hrs by MTT assay; assay type: functional, cell-based; settings: MCF7, light or radiation study
# Method in brief: (§1)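 PS formulated in PBS containing Cremophor EL/1,2-propanediol (10:3, v:v) after THF removal, filtered, with concentration confirmed by UV-Vis. Cells were grown in DMEM with 10% FBS and seeded at 3×10^3 per well overnight. They were incubated with PS for 3 h, irradiated at λ > 590 nm, kept 24 h at 37 °C, then given MTT (0.5 mg/mL, 4 h) with DMSO solubilization and A490 read-out.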
# HeLa = assay: Phototoxicity against human HeLa cells assessed as reduction in cell viability preincubated for 3 hrs followed by 54 J/cm2 light irradiation and measured after 24 hrs by MTT assay; assay type: functional, cell-based; settings: light or radiation study; method in brief: as §1
# [1] = Absorption property of the compound in chloroform assessed as absorption coefficient by UV-visible spectrophotometric method; assay type: physicochemical
# Method in brief: (§2)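 Electronic absorption spectra recorded by UV-visible spectrophotometry at room temperature. Solvents were chloroform, isopropanol, acetonitrile, DMF, and PBS buffer containing 1% Cremophor EL/1,2-propanediol (10:3, v:v). Chloroform data were referenced to the non-halogenated parent dye.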
# [2] = Absorption property of the compound in chloroform assessed as hypsochromic shift by measuring maximum absorption wavelength by UV-visible spectrophotometric method; assay type: physicochemical; method in brief: as §2
# [3] = Emission property of the compound in chloroform assessed as maximum emission wavelength by fluorescence spectrophotometric method; assay type: physicochemical
# Method in brief: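 Fluorescence spectrum recorded in chloroform by fluorescence spectrophotometer at room temperature.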
# [4] = Dark toxicity in human HeLa cells assessed as reduction in cell viability after 3 hrs by MTT assay; assay type: cell-based
# Method in brief: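 Compound was formulated with Cremophor EL/1,2-propanediol in PBS, filtered, and its concentration confirmed by UV-Vis. HeLa cells in DMEM with 10% FBS at 37 °C, 5% CO2 were seeded at 3×10^3 cells/well and adhered overnight. Cells were exposed to graded concentrations for 3 h without light, incubated 24 h, then MTT 0.5 mg/mL for 4 h; formazan dissolved in DMSO, A490 read.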
# [5] = Induction of singlet oxygen generation in N,N-dimethylformamide assessed as relative rate of DPBF degradation to MB at 1 uM irradiated with 90 mW/cm2 halogen light; assay type: functional
# Method in brief: (§3)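 Singlet oxygen generation measured with 1,3-diphenylisobenzofuran (DPBF) as scavenger. The decrease in DPBF absorbance at 411 nm was monitored over time during light irradiation, and the photodegradation rate was calculated.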
# [6] = Dark toxicity in human MCF7 cells assessed as reduction in cell viability after 3 hrs by MTT assay; assay type: cell-based
# [7] = Dark toxicity in human SW480 cells assessed as reduction in cell viability after 3 hrs by MTT assay; assay type: cell-based
# SW480 = assay: Phototoxicity against human SW480 cells assessed as reduction in cell viability preincubated for 3 hrs followed by 54 J/cm2 light irradiation and measured after 24 hrs by MTT assay; assay type: functional, cell-based; settings: SW480, light or radiation study; method in brief: as §1
# [8] = Induction of singlet oxygen generation in PBS containing 1% Cremophor EL/1,2-propanediol (10:3, v:v) system assessed as relative rate of DPBF degradation to MB at 1 uM irradiated with 90 mW/cm2 halogen light; assay type: functional; method in brief: as §3
# [9] = Absorption property of the compound in N,N-dimethylformamide assessed as absorption coefficient by UV-visible spectrophotometric method; assay type: physicochemical; method in brief: as §2
# [10] = Absorption property of the compound in isopropanol assessed as absorption coefficient by UV-visible spectrophotometric method; assay type: physicochemical; method in brief: as §2
# [11] = Photostability of the compound in PBS containing 1% Cremophor EL/1,2-propanediol (10:3, v:v) system assessed as compound degradation irradiated with 90 mW/cm2 light; assay type: physicochemical; settings: buffer
# [12] = Photostability of the compound in N,N-dimethylformamide assessed as compound degradation irradiated with 90 mW/cm2 light; assay type: physicochemical
# [13] = Stability of the compound in acetonitrile assessed as compound degradation under dark condition; assay type: physicochemical
# [14] = Stability of the compound in PBS containing 1% Cremophor EL/1,2-propanediol (10:3, v:v) system assessed as compound degradation under dark condition; assay type: physicochemical; settings: buffer
# [15] = Photostability of the compound in acetonitrile assessed as compound degradation irradiated with 90 mW/cm2 light; assay type: physicochemical
# [16] = Photostability of the compound in isopropanol assessed as compound degradation irradiated with 90 mW/cm2 light; assay type: physicochemical
# [17] = Induction of singlet oxygen generation in isopropanol assessed as relative rate of DPBF degradation to MB at 1 uM irradiated with 90 mW/cm2 halogen light; assay type: functional; method in brief: as §3
# [18] = Absorption property of the compound in acetonitrile assessed as absorption coefficient by UV-visible spectrophotometric method; assay type: physicochemical; method in brief: as §2
# [19] = Absorption property of the compound in PBS containing 1% Cremophor EL/1,2-propanediol (10:3, v:v) system assessed as absorption coefficient by UV-visible spectrophotometric method; assay type: physicochemical; settings: buffer; method in brief: as §2
Activity [1] [M⁻¹ cm⁻¹],Activity [2] [nm],Activity [3] [nm],SMILES,IC50 (MCF7) [µM],IC50 (HeLa) [µM],IC50 at 3 h [4] [µM],fold change (FC) [5],IC50 at 3 h [6] [µM],IC50 at 3 h [7] [µM],IC50 (SW480) [µM],other results
81500,695,740,COc1ccc2c(c1)CCc1c(-c3ccccc3)c3n(c1-2)[B-](F)(F)[N+]1=C(c2cccs2)C(I)=C(c2ccccc2)C1=N3,0.75,0.46,> 50,0.37,> 50,> 50,0.83,–
91300,732,768,Cc1ccc(C2=[N+]3C(=Nc4c(-c5ccccc5)c(I)c(-c5ccc(C)s5)n4[B-]3(F)F)C(c3ccccc3)=C2I)s1,16.4,> 25,> 50,0.36,> 50,> 50,> 25,–
104400,682,709,COc1ccc2c(c1)CCc1c(-c3ccccc3)c3n(c1-2)[B-](F)(F)[N+]1=C(c2ccc(C)cc2)C(Br)=C(c2ccccc2)C1=N3,8.1,1.2,> 50,0.14,> 50,> 50,15.6,–
81000,679,720,COc1ccc(C2=[N+]3C(=Nc4c(-c5ccccc5)cc(-c5ccc(OC)cc5)n4[B-]3(F)F)C(c3ccccc3)=C2Br)cc1,0.35,0.27,> 50,0.19,> 50,> 50,0.28,fold change (FC) [8]: 0.83; Activity [9]: 59300 M⁻¹ cm⁻¹; Activity [10]: 59300 M⁻¹ cm⁻¹; Stabilty [11]: Stable; Stabilty [12]: Unstable; Stabilty [13]: Unstable; Stabilty [14]: Unstable; Stabilty [15]: Stable; Stabilty [16]: Stable; fold change (FC) [17]: 1.1; Activity [18]: 59300 M⁻¹ cm⁻¹; Activity [19]: 34000 M⁻¹ cm⁻¹
110000,682,709,COc1ccc2c(c1)CCc1c(-c3ccccc3)c3n(c1-2)[B-](F)(F)[N+]1=C(c2ccc(C)cc2)C(I)=C(c2ccccc2)C1=N3,0.41,0.11,> 50,0.25,> 50,> 50,0.66,–
101300,689,725,COc1ccc(C2=[N+]3C(=Nc4c(-c5ccccc5)c5c(n4[B-]3(F)F)-c3ccc(OC)cc3CC5)C(c3ccccc3)=C2I)cc1,0.14,0.081,> 50,1.2,> 50,> 50,0.12,–
89600,659,690,Cc1ccc(C2=[N+]3C(=Nc4c(-c5ccccc5)cc(-c5ccc(C)cc5)n4[B-]3(F)F)C(c3ccccc3)=C2I)cc1,1.2,2.6,> 50,0.26,> 50,> 50,12.4,–
71700,732,766,Cc1ccc(C2=[N+]3C(=Nc4c(-c5ccccc5)cc(-c5ccc(C)s5)n4[B-]3(F)F)C(c3ccccc3)=C2I)s1,7.7,15.6,> 50,0.32,> 50,> 50,20.6,–
79900,658,685,Cc1ccc(C2=[N+]3C(=Nc4c(-c5ccccc5)c(Br)c(-c5ccc(C)cc5)n4[B-]3(F)F)C(c3ccccc3)=C2Br)cc1,1.5,4.3,> 50,0.22,> 50,> 50,16.1,–
73700,714,753,COc1ccc2c(c1)CCc1c(-c3ccccc3)c3n(c1-2)[B-](F)(F)[N+]1=C(c2ccc(C)s2)C(Br)=C(c2ccccc2)C1=N3,> 25,22.6,> 50,0.14,> 50,> 50,> 25,–
90300,692,724,COc1ccc(C2=[N+]3C(=Nc4c(-c5ccccc5)c5c(n4[B-]3(F)F)-c3ccc(OC)cc3CC5)C(c3ccccc3)=C2Br)cc1,4.5,0.83,> 50,0.17,> 50,> 50,1.9,–
92000,662,688,Cc1ccc(C2=[N+]3C(=Nc4c(-c5ccccc5)c(I)c(-c5ccc(C)cc5)n4[B-]3(F)F)C(c3ccccc3)=C2I)cc1,5.3,13.4,> 50,0.28,> 50,> 50,> 25,–
76900,716,756,COc1ccc2c(c1)CCc1c(-c3ccccc3)c3n(c1-2)[B-](F)(F)[N+]1=C(c2ccc(C)s2)C(I)=C(c2ccccc2)C1=N3,16.6,12.3,> 50,0.42,> 50,> 50,21.4,–
99000,688,725,COc1ccc(C2=[N+]3C(=Nc4c(-c5ccccc5)cc(-c5ccc(OC)cc5)n4[B-]3(F)F)C(c3ccccc3)=C2)cc1,9.4,11.6,> 50,0.04,> 50,> 50,12.1,fold change (FC) [8]: 0.3; Stabilty [11]: Stable; Stabilty [12]: Unstable; Stabilty [13]: Unstable; Stabilty [14]: Unstable; Stabilty [15]: Stable; Stabilty [16]: Stable; fold change (FC) [17]: 0.28
83600,658,685,Cc1ccc(C2=[N+]3C(=Nc4c(-c5ccccc5)cc(-c5ccc(C)cc5)n4[B-]3(F)F)C(c3ccccc3)=C2Br)cc1,2.6,7.2,> 50,0.12,> 50,> 50,> 25,–
